Laboratory results reported in ChEMBL document CHEMBL5257098, “Development and Characterization of Fluorescent Probes for the G Protein-Coupled Receptor 35” (ACS Med Chem Lett, 2023).
Active and inactive are the calls of the source. The rule behind the calls is not given here.

What was measured:
[1] = target: T1, G-protein coupled receptor 35 (Homo sapiens, UniProt Q9HC97); experiment: Competitive binding affinity to Nluc-fused human GPR35 expressed in CHO-K1 cells assessed as inhibition constant using furimazine as substrate incubated for 30 mins followed by substrate addition by in presence of 10-(4-(2-(4-(4-((2,8-dicarboxy-6-hydroxy-10-methylpyrido[3,2-g]quinolin-4-yl)oxy)butyl)-1H-1,2,3-triazol-1-yl)ethoxy)phenyl)-5,5-difluoro-2,7,9-trimethyl-5H-imidazo[1,2-c]pyrrolo[2,1-f][ …; format: cell-based
T1 sequence (Q9HC97 whole entry, the tested form may be a part): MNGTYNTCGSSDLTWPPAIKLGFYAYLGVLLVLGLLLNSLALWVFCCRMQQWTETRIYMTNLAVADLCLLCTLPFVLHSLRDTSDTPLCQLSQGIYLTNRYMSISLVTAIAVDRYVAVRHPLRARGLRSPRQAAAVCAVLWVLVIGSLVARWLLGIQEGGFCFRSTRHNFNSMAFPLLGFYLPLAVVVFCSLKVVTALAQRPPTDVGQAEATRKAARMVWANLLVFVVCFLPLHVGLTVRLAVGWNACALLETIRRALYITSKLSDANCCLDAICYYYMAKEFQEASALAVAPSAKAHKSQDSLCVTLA

[2] = target: T1, G-protein coupled receptor 35; experiment: Binding affinity to Nluc-fused human GPR35 expressed in CHO-K1 cells using furimazine as substrate incubated for 30 mins in presence of zaprinast followed by substrate addition by […] equilibrium binding assay; format: cell-based
Procedure, shortened: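 CHO-K1 cells were transfected with human GPR35 carrying an N-terminal nano-luciferase tag. Fluorescent probes were added at varying concentrations for saturation BRET binding. […] Kd was derived from the data. Values are mean ± SD of three independent measurements, each in triplicate.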

[3] = target: T1, G-protein coupled receptor 35; experiment: Agonist activity at GPR-35 in human HT-29 cells by DMR assay; format: cell-based
Procedure, shortened: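 Label-free DMR was recorded in HT-29 cells endogenously expressing GPR35 across a range of probe concentrations. EC50 was taken from concentration–response curves. Values are mean ± SD of two independent measurements, each with four replicates.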

[4] = target: T1, G-protein coupled receptor 35; experiment: Agonist activity at human GPR-35 over expressed in CHO-K1 cells incubated for 1 hr followed by zaprinast stimulation by DMR assay; format: cell-based; conditions: filed as agonist
[5] = target: T1, G-protein coupled receptor 35; experiment: Agonist activity at GPR-35 in human HT-29 cells assessed as DMR response in presence of ML-145
[6] = target: T1, G-protein coupled receptor 35; experiment: Agonist activity at GPR-35 in human HT-29 cells assessed as desensitization of zaprinast induced DMR response incubated for 1 hr followed by zaprinast stimulation; format: cell-based
[7] = target: T1, G-protein coupled receptor 35; experiment: Reversible binding affinity to Nluc-fused human GPR35 expressed in CHO-K1 cells using furimazine as substrate incubated for 10 mins followed by addition of ML145 by kinetic assay; format: cell-based; conditions: filed as agonist
Procedure, shortened: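 Kinetic BRET binding used CHO-K1 cells expressing NLUC-tagged human GPR35. The BRET emission ratio was followed after adding probe (5 nM). 10 min later, ML-145 (10 μM) was added to dissociate the probe.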

[8] = target: T1, G-protein coupled receptor 35; experiment: Agonist activity at GPR-35 in human HT-29 cells incubated for 1 hr by DMR assay; format: cell-based

Ki [1] [µM]	Kd [2] [µM]	EC50 [3] [µM]	Activity [4]	IC50 [5] [µM]	Structure (SMILES)	IC50 [6] [µM]	further results
0.006	–	–	–	–	Cc1c2[nH]c(C(=O)O)cc(=O)c2cc2c(=O)cc(C(=O)O)[nH]c12	–	–
–	0.0083	0.0422	Active	0.398	CC1=CC(C)=[N+]2C1=C(c1ccc(OCCn3cc(CCCCCOc4cc(C(=O)O)nc5c(C)c6nc(C(=O)O)cc(O)c6cc45)nn3)cc1)c1nc(C)cn1[B-]2(F)F	0.0056	–
–	0.0039	0.0495	Active	0.542	CC1=CC(C)=[N+]2C1=C(c1ccc(OCCn3cc(CCCCOc4cc(C(=O)O)nc5c(C)c6nc(C(=O)O)cc(O)c6cc45)nn3)cc1)c1nc(C)cn1[B-]2(F)F	0.0094	Activity [7]: Active
2.97	–	–	–	–	O=C(O)c1cc(=O)c2c(OCC(O)COc3cccc4oc(C(=O)O)cc(=O)c34)cccc2o1 [CROMOLYN]	–	–
0.332	–	–	–	–	O=C(O)c1cc(C(=O)O)c2c(n1)C(=O)C(=O)c1cc(C(=O)O)[nH]c1-2 [PYRROLOQUINOLINE QUINONE]	–	–
0.352	–	–	–	–	O=C(O)c1cc2cc(Br)c(O)c(Br)c2oc1=O	–	–
–	0.0074	0.0808	Active	1.03	CC1=CC(C)=[N+]2C1=C(c1ccc(OCCn3cc(CCCOc4cc(C(=O)O)nc5c(C)c6nc(C(=O)O)cc(O)c6cc45)nn3)cc1)c1nc(C)cn1[B-]2(F)F	0.0096	–
–	0.0179	0.0588	Active	0.769	CC1=CC(C)=[N+]2C1=C(c1ccc(OCCn3cc(CCOCCOc4cc(C(=O)O)nc5c(C)c6nc(C(=O)O)cc(O)c6cc45)nn3)cc1)c1nc(C)cn1[B-]2(F)F	0.0078	–
0.236	–	–	–	–	COC(=O)c1cnn(-c2ccc(F)cc2F)c1/C=N/NC(=S)NC(C)(C)C	–	–
0.051	–	–	–	–	O=c1oc2c([N+](=O)[O-])c(O)c(Br)cc2cc1-c1nnn[nH]1	–	EC50 [8]: 0.006 µM
0.01	–	–	–	–	COc1ccc(C(=O)Nc2cc(Br)ccc2-c2nnn[nH]2)cc1	–	–
